Measured values from ChEMBL document CHEMBL1155242, “Radiolabeled 5-iodo-3'-O-(17beta-succinyl-5alpha-androstan-3-one)-2'-deoxyuridine and its 5'-monophosphate for imaging and therapy of androgen receptor-positive cancers: synthesis and biological evaluation” (J Med Chem, 2009).

Columns and labels:
OVCAR-3 [1] = test: Cellular uptake in human OVCAR-3 cells xenografted in athymic NCr mouse assessed per gram of cells at 180 uCi, ip administered 9 days after tumor implantation as six fractionated doses every 4 days measured after 12 days by gamma counting; type: ADME, organism-based; conditions: in vivo, 288 h
Outline: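 Mice treated with one, three or six ip doses; nonadherent OVCAR-3 cells lavaged at necropsy, 12 days after last of six doses, and counted; %ID/g decay-corrected; DNA-bound fraction measured.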

[2] = Ratio of drug level in tumor to uterus in athymic NCr mouse xenografted with human OVCAR-3 cells at 180 uCi, ip administered 9 days after tumor implantation as six fractionated doses every 4 days measured after 24 hrs by gamma counting; type: ADME, organism-based; conditions: in vivo
[3] = Ratio of drug level in tumor to kidney in athymic NCr mouse xenografted with human OVCAR-3 cells at 180 uCi, ip administered 9 days after tumor implantation as six fractionated doses every 4 days measured after 24 hrs by gamma counting; type: ADME, organism-based; conditions: in vivo
[4] = Ratio of drug level in tumor to uterus in athymic NCr mouse xenografted with human OVCAR-3 cells at 180 uCi, ip administered 9 days after tumor implantation as six fractionated doses every 4 days measured after 72 hrs by gamma counting; type: ADME, organism-based; conditions: in vivo
LNCaP = test: Cellular uptake in single-cell suspension of nonproliferating human LNCAP cells expressing androgen receptor assessed as increase in cellular retention at 0.37 uCi/mL after 5 to 16 hrs by gamma counting; type: ADME, cell-based
Outline: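 Low-passage LNCaP held as single-cell suspension (non-proliferating) in RPMI-1640 with radioligand at 0.03 or 0.37 μCi/mL; whole-cell and nuclear radioactivity measured over time.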

Serum = test: Stability in human serum assessed as half life at 10 to 20 uCi/mL by reversed phase HPLC analysis; type: ADME, cell-free
Outline: (§1)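 The compound was incubated with rabbit or human serum at ambient temperature, and aliquots were taken at 1, 5 and 24 h. Aliquots were run on size-exclusion HPLC (TSK3000; 0.1 M potassium phosphate/0.1 M Na2SO4, pH 6.8, then an acetonitrile gradient). Extracts were run on C18 reversed-phase HPLC (water/acetonitrile with 0.07% TFA). Half-lives came from a monoexponential fit.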

[5] = Ratio of drug level in tumor to liver in athymic NCr mouse xenografted with human OVCAR-3 cells at 180 uCi, ip administered 9 days after tumor implantation as six fractionated doses every 4 days measured after 48 hrs by gamma counting; type: ADME, organism-based; conditions: in vivo
OVCAR-3 [6] = test: Stability in human OVCAR-3 cells expressing androgen receptor assessed as half life at 0.1 uCi/mL by silica gel instant thin layer chromatography; type: ADME, cell-based
Outline: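 Breakdown was followed with proliferating NIH:OVCAR-3 cells grown in complete RPMI-1640 medium. The distribution of radioactive products released into the culture medium (parent compound, 125IUdR and its 3′-succinate) was measured over time. Half-life was estimated from the time course.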

[7] = target: T1, Sex hormone-binding globulin (Homo sapiens, UniProt P04278); test: Binding affinity to human sex hormone binding globulin at 10 to 20 uCi/mL after 60 mins by instant thin layer chromatography; type: ADME; conditions: 1 h
T1 sequence (P04278 whole entry): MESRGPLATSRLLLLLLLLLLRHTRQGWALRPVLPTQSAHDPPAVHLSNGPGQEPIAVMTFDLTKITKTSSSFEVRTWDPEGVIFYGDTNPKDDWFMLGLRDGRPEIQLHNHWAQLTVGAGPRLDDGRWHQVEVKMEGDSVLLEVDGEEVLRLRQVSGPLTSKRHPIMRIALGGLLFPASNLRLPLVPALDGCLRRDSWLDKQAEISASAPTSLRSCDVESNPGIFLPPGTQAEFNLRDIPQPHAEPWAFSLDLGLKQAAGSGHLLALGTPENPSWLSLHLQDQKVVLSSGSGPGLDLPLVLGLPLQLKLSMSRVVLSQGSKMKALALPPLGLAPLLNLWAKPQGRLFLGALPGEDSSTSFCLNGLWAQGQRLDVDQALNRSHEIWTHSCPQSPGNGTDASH

[8] = Ratio of drug level in tumor to blood in athymic NCr mouse xenografted with human OVCAR-3 cells at 180 uCi, ip administered 9 days after tumor implantation as six fractionated doses every 4 days measured after 48 hrs by gamma counting; type: ADME, organism-based; conditions: tumour
[9] = Ratio of drug level in tumor to blood in athymic NCr mouse xenografted with human OVCAR-3 cells at 180 uCi, ip administered 9 days after tumor implantation as six fractionated doses every 4 days measured after 24 hrs by gamma counting; type: ADME, organism-based; conditions: tumour
[10] = Stability in rabbit serum assessed as half life at 10 to 20 uCi/mL by size-exclusion HPLC analysis; type: ADME, cell-free, Oryctolagus cuniculus; outline: as §1
OVCAR-3 [11] = test: Antitumor activity against human OVCAR-3 cells xenografted in athymic NCr mouse assessed as number of nonadherent cancer cells in peritoneum at 180 uCi, ip administered 9 days after tumor implantation as six fractionated doses every 4 days measured after 2 weeks of last dose by gamma counting; type: functional
Outline: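 OVCAR-3 ip xenografts in athymic mice; six fractionated ip doses every 4 days, total 180 μCi/mouse, with PBS or vehicle ip controls. Nonadherent tumor cells recovered by peritoneal lavage at necropsy, counted and pellet-weighed.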

Albumin = Albumin (Mus musculus, UniProt P07724); test: Binding affinity to mouse serum albumin at 10 to 20 uCi/mL after 60 mins by size-exclusion HPLC analysis; type: ADME; conditions: isolated protein, 1 h
Outline: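 Radioiodinated compound incubated 60 min with human, rabbit or mouse serum, or with purified human SHBG. Aliquots analysed on a TSK3000 size-exclusion column: 0.1 M potassium phosphate/0.1 M Na2SO4 (1:1, pH 6.8) for 20 min, then 0–40% CH3CN over 20 min, held 30 min, 0.7 mL/min. Protein-bound versus free radioactivity read from the peaks.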

OVCAR-3 [12] = test: Cytotoxicity against human OVCAR-3 cells expressing androgen receptor assessed as cell survival at 3 uCi/mL after 48 hrs; type: functional
Outline: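 NIH:OVCAR-3 cells were grown for 48 h with the 125I-labelled compound, and survival was plotted against the extracellular concentration in μCi/mL.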

[13] = Ratio of drug level in tumor to liver in athymic NCr mouse xenografted with human OVCAR-3 cells at 180 uCi, ip administered 9 days after tumor implantation as six fractionated doses every 4 days measured after 72 hrs by gamma counting; type: ADME, organism-based; conditions: in vivo
[14] = Ratio of drug level in tumor to spleen in athymic NCr mouse xenografted with human OVCAR-3 cells at 180 uCi, ip administered 9 days after tumor implantation as six fractionated doses every 4 days measured after 48 hrs by gamma counting; type: ADME, organism-based; conditions: in vivo
[15] = Biodistribution in small intestine of athymic NCr mouse xenografted with human OVCAR-3 cells assessed per gram of tissue at an average 39.5 uCi/dose, ip administered 9 days after tumor implantation as six fractionated doses every 4 days measured after 2 weeks of last dose by gamma counting; type: ADME, organism-based; conditions: in vivo, 336 h
Outline: (§2)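 OVCAR-3-bearing and healthy athymic mice given fractionated ip doses on the six-dose every-4-days schedule; tissues, tumor and lavaged cells γ-counted at necropsy, %ID/g; DNA-bound 125I in cells measured as cpm/cell.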

Stomach = test: Biodistribution in stomach of athymic NCr mouse xenografted with human OVCAR-3 cells assessed per gram of tissue at an average 39.5 uCi/dose, ip administered 9 days after tumor implantation as six fractionated doses every 4 days measured after 2 weeks of last dose by gamma counting; type: ADME, organism-based; conditions: in vivo, 336 h; outline: as §2

Chain of Albumin (P07724 whole entry): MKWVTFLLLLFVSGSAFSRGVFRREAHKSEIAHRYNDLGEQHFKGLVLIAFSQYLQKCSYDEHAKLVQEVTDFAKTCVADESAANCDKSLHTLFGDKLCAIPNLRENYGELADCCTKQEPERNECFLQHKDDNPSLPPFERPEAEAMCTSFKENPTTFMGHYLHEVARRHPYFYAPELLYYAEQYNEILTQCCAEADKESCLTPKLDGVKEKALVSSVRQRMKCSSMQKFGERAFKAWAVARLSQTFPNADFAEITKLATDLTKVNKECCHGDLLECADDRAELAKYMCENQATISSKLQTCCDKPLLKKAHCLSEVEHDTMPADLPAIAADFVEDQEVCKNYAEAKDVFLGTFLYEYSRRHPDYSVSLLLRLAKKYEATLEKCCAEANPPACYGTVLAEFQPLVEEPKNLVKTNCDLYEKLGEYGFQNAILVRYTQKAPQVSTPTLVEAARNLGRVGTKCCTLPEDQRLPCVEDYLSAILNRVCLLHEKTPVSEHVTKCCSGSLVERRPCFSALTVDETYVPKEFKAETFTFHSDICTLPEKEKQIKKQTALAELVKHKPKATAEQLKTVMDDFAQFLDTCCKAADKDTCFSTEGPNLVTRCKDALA

SMILES	Drug uptake (OVCAR-3 [1]) [%ID]	Ratio [2]	Ratio [3]	Ratio [4]	fold change (FC) (LNCaP)	t1/2 (Serum) [h]	Ratio [5]	t1/2 (OVCAR-3 [6]) [h]	Activity [7]	Ratio [8]	Ratio [9]	t1/2 [10] [h]	Activity (OVCAR-3 [11])	Activity (Albumin)	Survival (OVCAR-3 [12]) [%]	Ratio [13]	Ratio [14]	Drug uptake [15] [%ID]	Drug uptake (Stomach) [%ID]
C[C@]12CCC(=O)C[C@@H]1CC[C@@H]1[C@@H]2CC[C@]2(C)[C@@H](OC(=O)CCC(=O)O[C@H]3C[C@H](n4cc([125I])c(=O)[nH]c4=O)O[C@@H]3CO)CC[C@@H]12	0.5	29.9	79.1	7.4	10	14.7	34.4	3.2	Active	36.5	64.7	5.7	1250000000	Not Active	50	21.8	24.8	–	–
C[C@]12CCC(=O)C[C@@H]1CC[C@@H]1[C@@H]2CC[C@]2(C)[C@@H](OC(=O)CCC(=O)O[C@H]3C[C@H](n4cc([125I])c(=O)[nH]c4=O)O[C@@H]3COP(=O)(O)O)CC[C@@H]12	–	–	–	–	–	–	–	–	–	–	–	–	–	–	–	–	–	0.011	0.009
